Active and inactive are the calls of the source. The calls are words filed in the database; no cut-off is given here.

This note sets out measurements from ChEMBL document CHEMBL4219031, “Identification and Characterization of Von Hippel-Lindau-Recruiting Proteolysis Targeting Chimeras (PROTACs) of TANK-Binding Kinase 1” (J Med Chem, 2018).

Test [1] concerns the target T1, Serine/threonine-protein kinase TBK1 (Homo sapiens, UniProt Q9UHD2).
T1 sequence (Q9UHD2 whole entry): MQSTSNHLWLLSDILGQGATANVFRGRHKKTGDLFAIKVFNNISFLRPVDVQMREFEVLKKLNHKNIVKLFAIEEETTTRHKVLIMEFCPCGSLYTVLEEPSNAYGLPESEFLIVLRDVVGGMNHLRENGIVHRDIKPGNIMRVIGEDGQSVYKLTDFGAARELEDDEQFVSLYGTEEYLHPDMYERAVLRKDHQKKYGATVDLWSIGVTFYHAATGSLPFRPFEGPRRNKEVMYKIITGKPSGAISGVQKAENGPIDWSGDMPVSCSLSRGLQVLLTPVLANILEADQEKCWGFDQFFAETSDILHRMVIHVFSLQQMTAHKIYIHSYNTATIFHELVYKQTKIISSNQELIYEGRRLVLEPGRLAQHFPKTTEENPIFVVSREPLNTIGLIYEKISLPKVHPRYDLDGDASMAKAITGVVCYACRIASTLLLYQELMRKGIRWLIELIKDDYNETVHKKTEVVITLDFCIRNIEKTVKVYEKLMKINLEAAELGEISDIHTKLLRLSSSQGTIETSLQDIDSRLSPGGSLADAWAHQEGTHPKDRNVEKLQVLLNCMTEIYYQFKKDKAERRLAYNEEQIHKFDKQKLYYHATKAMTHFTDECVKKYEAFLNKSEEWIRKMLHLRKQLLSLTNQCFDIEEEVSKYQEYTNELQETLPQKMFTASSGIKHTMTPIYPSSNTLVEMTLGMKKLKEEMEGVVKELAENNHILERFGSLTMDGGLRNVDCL
Put plainly: Binding affinity to human full length wild-type TBK1 expressed in mammalian expression system.

In test [2] the target is T2, von Hippel-Lindau disease tumor suppressor/Serine/threonine-protein kinase TBK1 (Homo sapiens, UniProt Q9UHD2+P40337). Put plainly: Induction of VHL-mediated TBK1 degradation in human Panc02.13 cells after 16 hrs by Western blot method. Type of test: cell-based. The gist of the method: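 For phospho-IRF3 read-out, TLR3 agonist Poly I:C added for the final 3 h. Cells lysed in RIPA buffer with protease/phosphatase inhibitors, lysates clarified at 16,000g, run on SDS-PAGE and immunoblotted for TBK1, pIRF3 and GAPDH.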
Target sequence in this assay (P40337 whole entry, one chain of several): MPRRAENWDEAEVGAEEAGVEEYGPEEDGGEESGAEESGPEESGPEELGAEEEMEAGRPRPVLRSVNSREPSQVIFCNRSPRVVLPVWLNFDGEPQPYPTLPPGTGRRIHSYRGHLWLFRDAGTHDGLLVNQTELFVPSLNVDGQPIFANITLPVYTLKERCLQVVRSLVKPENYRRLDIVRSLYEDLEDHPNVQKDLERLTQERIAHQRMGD

Test [3] deals with T2, von Hippel-Lindau disease tumor suppressor/Serine/threonine-protein kinase TBK1. Put plainly: Induction of VHL-mediated TBK1 degradation in human Panc02.13 cells at 1 uM after 16 hrs by Western blot method. Type of test: cell-based. The gist of the method: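 Panc02.13 cells grown in RPMI-1640 with 15% FBS and 10 units/mL human recombinant insulin; compound exposure 16 h, with TLR3 agonist Poly I:C added for the final 3 h. Cells lysed in RIPA buffer with protease and phosphatase inhibitors, lysates clarified at 16,000g for 10 min, resolved by SDS-PAGE and immunoblotted for TBK1, with GAPDH as loading control.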
Target sequence in this assay (P40337 whole entry, looked up, one chain of several): as the sequence (P40337 whole entry, one chain of several) above

Another test is filed under the species Homo sapiens. Put plainly: Antiproliferative activity against human NCI-H2110 cells harboring wild-type K-Ras at 10 uM after 72 hrs by CellTiter-Glo assay. It counts as functional, cell-based. The procedure, abridged:
(§1)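 Lung cancer lines seeded at 5000 cells/well; after 24 h, compound added as 3-fold dilutions (10 μM top final concentration, 0.1% DMSO final). Incubated 72 h, then viability read by CellTiter-Glo luminescence.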

The target of test [4] is T2, von Hippel-Lindau disease tumor suppressor/Serine/threonine-protein kinase TBK1. Put plainly: Induction of VHL-mediated TBK1 degradation in human H1792 cells harboring K-Ras mutant at 100 to 300 nM after 16 hrs by Western blot method. It counts as cell-based.
Target sequence in this assay (P40337 whole entry, looked up, one chain of several): as the sequence (P40337 whole entry, one chain of several) above
The target is the same in test [5]. The experiment in a line: Induction of VHL-mediated TBK1 degradation in human A549 cells harboring K-Ras mutant at 100 nM after 16 hrs by Western blot method. Type of test: cell-based.
Target sequence in this assay (P40337 whole entry, looked up, one chain of several): as the sequence (P40337 whole entry, one chain of several) above
The target is the same in test [6]. The experiment in a line: Induction of VHL-mediated TBK1 degradation in human Panc02.13 cells at 100 nM after 16 hrs in presence of proteosome inhibitor carfilzomib by Western blot method. Type of test: cell-based. The gist of the method:
(§2)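 Panc02.13 cells grown in RPMI-1640 with 15% FBS and 10 units/mL human recombinant insulin, exposed to compound for 16 h. For phospho-IRF3 read-out, TLR3 agonist Poly I:C added for the final 3 h. Cells lysed in RIPA buffer with protease/phosphatase inhibitors, lysates clarified at 16,000g, run on SDS-PAGE and immunoblotted for TBK1, pIRF3 and GAPDH.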
Target sequence in this assay (P40337 whole entry, looked up, one chain of several): as the sequence (P40337 whole entry, one chain of several) above

Test [7] shares this target. The experiment in a line: Induction of VHL-mediated TBK1 degradation in human Panc02.13 cells at 100 nM after 16 hrs by Western blot method. It counts as cell-based. The gist of the method: as §2
Target sequence in this assay (P40337 whole entry, looked up, one chain of several): as the sequence (P40337 whole entry, one chain of several) above
The test system of another test is NCI-H23. Put plainly: Antiproliferative activity against human H23 cells harboring K-Ras mutant at 10 uM after 72 hrs by CellTiter-Glo assay. Type of test: functional, cell-based. The procedure, abridged: as §1
The target of test [8] is von Hippel-Lindau disease tumor suppressor/Elongin-C/Elongin-B/HIF1A (Homo sapiens, UniProt P40337+Q15369+Q15370+Q16665). The experiment in a line: Inhibition of His-tagged VHL/elongin B/elongin C (unknown origin) interaction with HIF1alpha preincubated for 10 mins followed by fluorescin labelled HIF1alpha peptide addition measured after 2 hrs by fluorescence polarization assay. Type of test: protein-complex assay. The gist of the method:
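VHL coexpressed and copurified with Elongin B and C (VCB). Compound preincubated 10 min with VHL in 50 mM Tris pH 7.5, 200 mM NaCl, 2 mM DTT, 1% DMSO. Polarization converted to percent binding against control wells; IC50 from four-parameter fit.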

The next test relates to NCI-H1792. The experiment in a line: Antiproliferative activity against human NCI-H1792 cells harboring K-Ras mutant at 10 uM after 72 hrs by CellTiter-Glo assay. Type of test: functional, cell-based. The procedure, abridged: as §1
Another test has as its system A549. The experiment in a line: Antiproliferative activity against human A549 cells harboring K-Ras mutant at 10 uM after 72 hrs by CellTiter-Glo assay. It counts as functional, cell-based. The gist of the method:
as §1

Test [9] deals with T2, von Hippel-Lindau disease tumor suppressor/Serine/threonine-protein kinase TBK1. The experiment in a line: Induction of VHL-mediated TBK1 degradation in human Panc02.13 cells at 100 nM after 16 hrs in presence of (2S,4R)-1-((S)-2-acetamido-3,3-dimethylbutanoyl)-4-hydroxy-N-(4-(4-methylthiazol-5-yl)benzyl)pyrrolidine-2-carboxamide by Western blot method. It counts as cell-based. The procedure, abridged: as §2
Target sequence in this assay (P40337 whole entry, looked up, one chain of several): as the sequence (P40337 whole entry, one chain of several) above

The target in test [10] is von Hippel-Lindau disease tumor suppressor/Inhibitor of nuclear factor kappa-B kinase subunit epsilon (Homo sapiens) (UniProt Q14164+P40337). Put plainly: Induction of VHL-mediated IKKepsilon degradation in human Panc02.13 cells up to 3 uM after 16 hrs by Western blot method. Type of test: cell-based.
The test system of the next test is HCC827. Put plainly: Antiproliferative activity against human HCC827 cells harboring wild-type K-Ras at 10 uM after 72 hrs by CellTiter-Glo assay. It counts as functional, cell-based. The gist of the method:
as §1

Test [11] addresses T2, von Hippel-Lindau disease tumor suppressor/Serine/threonine-protein kinase TBK1. Put plainly: Induction of VHL-mediated TBK1 degradation in human H2110 cells harboring wild-type K-Ras at 100 to 300 nM after 16 hrs by Western blot method. Type of test: cell-based.
Test [12] shares this target. The experiment in a line: Induction of VHL-mediated TBK1 degradation in human HCC827 cells harboring wild-type K-Ras at 100 to 300 nM after 16 hrs by Western blot method. Type of test: cell-based.
For test [13] the target is unchanged. Put plainly: Induction of VHL-mediated TBK1 degradation in human Panc02.13 cells after 16 hrs by Western blot method relative to control. It counts as cell-based. The procedure, abridged:
as §2

Test [14] has the same target. The experiment in a line: Induction of VHL-mediated TBK1 degradation in human H23 cells harboring K-Ras mutant at 100 to 300 nM after 16 hrs by Western blot method. Type of test: cell-based.
For test [15] the target is unchanged. Put plainly: Induction of VHL-mediated TBK1 degradation in human Panc02.13 cells assessed as decrease in Poly(I:C)-induced in IRF3 phosphorylation at 100 nM preincubated for 16 hrs followed by Poly I:C addition measured after 3 hrs by Western blot method. Type of test: cell-based. The procedure, abridged: as §2
Test [16] shares this target. Put plainly: Induction of VHL-mediated TBK1 degradation in human Panc02.13 cells at 0.1 to 1 uM after 16 hrs by Western blot method. Type of test: cell-based. The procedure, abridged:
as §2

Test [17] addresses T3, Serine/threonine-protein kinase TBK1 (Homo sapiens) (UniProt Q9UHD2).
T3 sequence (whole entry): T1 sequence (Q9UHD2 whole entry)
The experiment in a line: Antagonist activity at TBK1 in human Panc02.13 cells assessed as decrease in Poly(I:C)-induced IRF3 phosphorylation preincubated for 16 hrs followed by Poly I:C addition measured after 3 hrs by Western blot method. Type of test: cell-based. The procedure, abridged:
as §2

Sequence of von Hippel-Lindau disease tumor suppressor/Elongin-C/Elongin-B/HIF1A (P40337 whole entry, looked up): as the sequence (P40337 whole entry, one chain of several) above
Sequence of von Hippel-Lindau disease tumor suppressor/Elongin-C/Elongin-B/HIF1A (Q15369 whole entry, looked up): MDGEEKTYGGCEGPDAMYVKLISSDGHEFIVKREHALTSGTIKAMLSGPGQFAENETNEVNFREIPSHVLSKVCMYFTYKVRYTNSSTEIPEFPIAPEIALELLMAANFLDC
Sequence of von Hippel-Lindau disease tumor suppressor/Elongin-C/Elongin-B/HIF1A (Q15370 whole entry, looked up): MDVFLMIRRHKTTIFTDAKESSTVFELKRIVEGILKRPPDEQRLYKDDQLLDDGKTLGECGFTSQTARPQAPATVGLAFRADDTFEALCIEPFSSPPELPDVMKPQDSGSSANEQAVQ
Sequence of von Hippel-Lindau disease tumor suppressor/Elongin-C/Elongin-B/HIF1A (Q16665 whole entry, looked up): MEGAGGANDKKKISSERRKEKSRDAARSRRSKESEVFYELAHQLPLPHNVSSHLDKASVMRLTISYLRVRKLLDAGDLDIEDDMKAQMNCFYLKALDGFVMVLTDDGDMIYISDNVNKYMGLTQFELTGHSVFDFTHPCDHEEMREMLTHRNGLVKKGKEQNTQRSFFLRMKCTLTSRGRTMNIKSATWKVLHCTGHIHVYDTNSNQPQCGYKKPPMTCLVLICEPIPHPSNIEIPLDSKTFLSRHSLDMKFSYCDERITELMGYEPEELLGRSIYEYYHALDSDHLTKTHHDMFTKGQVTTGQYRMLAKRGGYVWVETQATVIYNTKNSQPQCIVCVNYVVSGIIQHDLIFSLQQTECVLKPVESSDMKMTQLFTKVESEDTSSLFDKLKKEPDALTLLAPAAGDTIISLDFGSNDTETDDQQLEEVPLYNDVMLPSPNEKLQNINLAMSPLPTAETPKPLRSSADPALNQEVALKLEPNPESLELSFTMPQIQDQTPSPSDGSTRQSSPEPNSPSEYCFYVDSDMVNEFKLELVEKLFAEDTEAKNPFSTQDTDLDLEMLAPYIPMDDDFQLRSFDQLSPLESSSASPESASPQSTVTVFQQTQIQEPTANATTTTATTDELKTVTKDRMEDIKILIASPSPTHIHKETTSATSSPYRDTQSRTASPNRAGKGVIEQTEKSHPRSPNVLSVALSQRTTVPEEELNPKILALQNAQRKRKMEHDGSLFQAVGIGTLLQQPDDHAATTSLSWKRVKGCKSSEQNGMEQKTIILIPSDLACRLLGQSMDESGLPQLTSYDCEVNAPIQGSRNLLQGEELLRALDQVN
Sequence of von Hippel-Lindau disease tumor suppressor/Inhibitor of nuclear factor kappa-B kinase subunit epsilon (Homo sapiens) (P40337 whole entry, looked up): as the sequence (P40337 whole entry, one chain of several) above
Sequence of von Hippel-Lindau disease tumor suppressor/Inhibitor of nuclear factor kappa-B kinase subunit epsilon (Homo sapiens) (Q14164 whole entry, looked up): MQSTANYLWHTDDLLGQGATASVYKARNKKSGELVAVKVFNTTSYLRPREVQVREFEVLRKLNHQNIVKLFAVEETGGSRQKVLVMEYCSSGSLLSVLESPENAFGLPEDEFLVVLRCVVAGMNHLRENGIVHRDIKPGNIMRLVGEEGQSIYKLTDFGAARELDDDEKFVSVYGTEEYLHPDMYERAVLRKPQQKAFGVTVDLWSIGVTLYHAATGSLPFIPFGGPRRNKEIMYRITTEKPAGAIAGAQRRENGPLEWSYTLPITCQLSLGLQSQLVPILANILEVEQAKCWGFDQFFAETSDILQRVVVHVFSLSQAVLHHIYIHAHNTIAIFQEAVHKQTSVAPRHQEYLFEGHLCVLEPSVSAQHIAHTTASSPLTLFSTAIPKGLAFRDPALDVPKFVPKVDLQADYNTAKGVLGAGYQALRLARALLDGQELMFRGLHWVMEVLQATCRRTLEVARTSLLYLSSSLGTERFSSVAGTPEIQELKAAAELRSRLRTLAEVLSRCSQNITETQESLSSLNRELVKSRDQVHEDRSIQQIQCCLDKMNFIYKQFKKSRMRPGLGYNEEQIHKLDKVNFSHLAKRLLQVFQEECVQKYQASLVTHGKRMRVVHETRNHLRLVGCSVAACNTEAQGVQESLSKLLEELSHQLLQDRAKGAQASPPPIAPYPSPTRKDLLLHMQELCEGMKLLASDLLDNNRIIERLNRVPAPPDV

In test [1], `CCOc1ccc(Nc2ncc(Br)c(NCCCN(C)C(=O)C3CCC3)n2)cc1` gave a Kd of 1.3 nM. In test [2], this compound gave a DC50 of more than 1000 nM. Further, in test [3], the result was inactive.
As for `Cc1ncsc1-c1ccc(CNC(=O)[C@@H]2C[C@@H](O)CN2C(=O)[C@@H](NC(=O)COCCCOCCCCOCCCOc2ccc(Nc3ncc(Br)c(NCCCN(C)C(=O)C4CCC4)n3)cc2)C(C)(C)C)cc1`, the result (in the test filed under Homo sapiens; in [6]; in the test on NCI-H23; with NCI-H1792; in the test with A549; in test [9]) was inactive. Also, the result (in test [10]; in the test on HCC827) was inactive. Further, the result in [4], in [5], in [7], in test [11], in test [12] and in [14] was Active. The result in test [15] was Active. This compound also yielded a DC50 in test [2] of 9 to 12 nM. The compound further gave an IC50 in test [8] of 4900 nM. In [13], the Emax came out at 96%.
In [2], `Cc1ncsc1-c1ccc(CNC(=O)[C@@H]2C[C@@H](O)CN2C(=O)CNC(=O)COCCCOCCCCOCCCOc2ccc(Nc3ncc(Br)c(NCCCN(C)C(=O)C4CCC4)n3)cc2)cc1` yielded a DC50 of more than 1000 nM. The IC50 in test [8] was more than 100000 nM. Further, the Emax in test [13] came to 0%.
On to `Cc1ncsc1-c1ccc(CNC(=O)[C@@H]2C[C@H](O)CN2C(=O)[C@@H](NC(=O)COCCCOCCCCOCCCOc2ccc(Nc3ncc(Br)c(NCCCN(C)C(=O)C4CCC4)n3)cc2)C(C)(C)C)cc1`, for which binding in [1] was put at a Kd of 5.9 nM. The compound also came in with an IC50 in [8] of more than 100000 nM. For the same compound, in [16], the outcome was inactive. Also, the inhibition result in [17] was “Active”.
Take `CCC[C@H](NC(=O)COCCCOCCCCOCCCOc1ccc(Nc2ncc(Br)c(NCCCN(C)C(=O)C3CCC3)n2)cc1)C(=O)N1C[C@H](O)C[C@H]1C(=O)NCc1ccc(-c2scnc2C)cc1`: the half-maximal degradation concentration (DC50) in [2] was 288 nM. Also, the midpoint of inhibition in test [8], the IC50, lay at 16000 nM. Besides, the Emax in test [13] was 75%.
